# An excerpt weighted towards active compounds, which were near 3.7% of everything screened.
# KCNQ1 inh: blocks the human KCNQ1 potassium channel. P51787. AID 2642. 1.3% of 310,000 active. CHO-K1 KCNQ1, FluxOR thallium flux fluorescence; stronger effect = higher value. B-score at 10 µM;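 active means compounds whose thallium flux B-score, printed positive for inhibition, exceeds three library SD while starting fluorescence stays within three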;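 further: channel opened by potassium depolarization with thallium stimulus after 20 min compound exposure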
# Kir21 block: inhibitors of mouse Kir2.1 inward-rectifier potassium channel; HEK293-Kir2.1, FluxOR thallium flux fluorescence; stronger effect = lower value; B-score at 10 µM; P35561; AID 1672; 0.85% of 310,000 active;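 active means fluorescence ratio B-score at or below minus 3 SD of library scores, with starting-brightness B-score within 2 SD, cut at about -4.2 in these data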;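 further: channel flux triggered by added potassium and thallium sulfate stimulus; B-score of peak minus minimum fluorescence over baseline after thallium stimulus; more negative B-score means stronger Kir2.1 block with less thallium influx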
# hERG rescue: shields human hERG channel from block by proarrhythmic agents; CHO-hERG, FluxOR thallium flux, dofetilide IC70 present; activation (rescue from dofetilide block), less the hit threshold, % at 10 µM; 0.51% of 310,000 active;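 active means activation above the mean of controls blocked by dofetilide plus 5 SD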;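 further: thallium influx through hERG after potassium depolarization seen as dye fluorescence rise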
# Target sequence (Q12809 whole entry, looked up): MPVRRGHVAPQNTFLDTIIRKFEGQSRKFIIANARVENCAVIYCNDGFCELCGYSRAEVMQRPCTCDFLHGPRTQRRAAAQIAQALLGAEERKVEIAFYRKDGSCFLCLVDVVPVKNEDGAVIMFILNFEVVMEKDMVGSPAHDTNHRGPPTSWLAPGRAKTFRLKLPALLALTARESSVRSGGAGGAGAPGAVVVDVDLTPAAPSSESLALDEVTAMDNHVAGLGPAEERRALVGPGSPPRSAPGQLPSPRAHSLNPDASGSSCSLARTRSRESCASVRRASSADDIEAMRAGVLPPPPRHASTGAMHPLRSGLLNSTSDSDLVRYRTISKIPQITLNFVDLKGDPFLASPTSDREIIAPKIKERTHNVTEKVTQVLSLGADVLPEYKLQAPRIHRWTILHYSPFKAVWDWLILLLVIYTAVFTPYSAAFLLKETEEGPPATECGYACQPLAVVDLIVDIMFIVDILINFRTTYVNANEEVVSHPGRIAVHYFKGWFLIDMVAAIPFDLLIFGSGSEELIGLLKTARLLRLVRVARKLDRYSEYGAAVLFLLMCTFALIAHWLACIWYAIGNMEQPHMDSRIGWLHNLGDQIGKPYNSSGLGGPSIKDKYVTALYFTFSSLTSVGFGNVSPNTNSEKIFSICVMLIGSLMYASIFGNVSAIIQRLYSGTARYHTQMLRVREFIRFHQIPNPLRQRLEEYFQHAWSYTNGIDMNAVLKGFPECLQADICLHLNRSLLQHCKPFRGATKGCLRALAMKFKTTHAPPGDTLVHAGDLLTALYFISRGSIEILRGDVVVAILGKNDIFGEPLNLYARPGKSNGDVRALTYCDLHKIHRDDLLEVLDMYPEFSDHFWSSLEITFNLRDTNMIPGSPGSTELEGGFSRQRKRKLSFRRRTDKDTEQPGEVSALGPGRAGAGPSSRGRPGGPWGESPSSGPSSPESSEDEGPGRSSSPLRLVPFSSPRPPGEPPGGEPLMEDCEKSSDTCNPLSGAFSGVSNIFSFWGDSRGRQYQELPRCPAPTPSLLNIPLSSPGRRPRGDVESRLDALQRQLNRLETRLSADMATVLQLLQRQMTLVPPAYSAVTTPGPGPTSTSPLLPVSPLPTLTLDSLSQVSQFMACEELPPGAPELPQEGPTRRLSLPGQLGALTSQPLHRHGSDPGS
# KCNK9 inh: blocks the human KCNK9 two-pore domain potassium channel; Q9NPC2; HEK293 KCNK9, FluxOR thallium flux fluorescence; stronger effect = lower value; B-score at 10 µM; 1.2% of 310,000 active; AID 488922;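 active means ratio B-score over 3 SD below the library mean, with starting fluorescence within 5 SD of its mean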;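 further: negative B-score means less thallium flux so channel inhibition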
# KCNK3 block: human KCNK3 channel inhibition, primary screen | O14649 | CHO-KCNK3 thallium flux, FluxOR fluorescence; stronger effect = lower value | B-score at 10 µM | 0.84% of 340,000 active | AID 602410;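 active means B-score under library mean minus 4 SD, starting fluorescence ratio at most library mean plus 5 SD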;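 further: more negative B-score means stronger inhibition of thallium flux through KCNK3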
# KCNQ1 pot: potentiates or activates the human KCNQ1 potassium channel; P51787; CHO-K1 KCNQ1, thallium flux FluxOR fluorescence; stronger effect = higher value; B-score at 10 µM; 0.35% of 310,000 active;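 active means fluorescence ratio B-score, a plate-corrected score, at least three library SD, with initial intensity B-score within 5 SD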
#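 System: CHO-K1 cells stably expressing KCNQ1 / Medium: assay buffer for compound exposure, DMSO matched across wells / Reagent: thallium- and potassium-containing depolarizing buffer / Compound: one concentration, matched DMSO / Incubation: 20 min compound pretreatment at room temperature / Measured by: kinetic FluxOR fluorescence, 10 s baseline plus 110 s post-stimulus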
# * = called active by the depositor; i = inactive; · = not tested or not shown.
SMILES,KCNQ1 inh,Kir21 block,hERG rescue,KCNK9 inh,KCNK3 block,KCNQ1 pot
COc1ccc2c(c1)sc(N)[n+]2Cc1cc(C)cc2cccnc12,i,-4.5*,-21,i,i,i
Fc1cccc2sc(Nc3nc4cc5c(cc4s3)OCO5)nc12,i,0.95,13*,i,i,i
O=C(NCCCOc1ccc([N+](=O)[O-])cc1Cl)OCc1ccccc1,·,·,·,·,i,·
O=S(=O)(c1cnc(Cl)c(Cl)c1)N1CCCc2ccccc21,i,-4.6*,-6,i,i,i
CCC(C)(c1ccc(C=O)s1)c1ccc(C=O)s1,i,-1.7,6.0*,i,i,i
O=C(Nc1ccccc1)OCCCCOC(=O)Nc1ccccc1,·,·,·,·,i,·
CCCCN(C)CC(O)Cn1cc(/C=C/C(=O)c2ccc(C)cc2)c2ccccc21 (stereo unspecified),i,-5.2*,-25,i,i,i
CC(=O)c1cc2ccc(O)cc2oc1=O,7*,-3.1,-19,i,i,i
S=C(c1ccc(-c2cccc(Cl)c2)o1)N1CCOCC1,i,-2.3,-10,i,i,i
COc1ccc(C(=O)NCCc2nnc3ccc(SCC(=O)N4CCCC4)nn23)cc1,i,-0.53,-5,i,i,i
Cc1ccc(-c2onc3ccc(C(=O)/C=C/N(C)C)cc23)cc1,i,3.5,-16,i,i,i
O=C(Cc1ccccc1)NCC(=O)OC(c1ccccc1)c1ccccc1,i,-5.4*,-14,i,i,i
CCCCN1CC(COC)Oc2cccc(F)c2S1(=O)=O (stereo unspecified),·,·,·,·,i,·
CCOc1ccc(C(=O)n2cc(C(=O)OC)c3ccccc32)cc1OCC,i,0.13,-2,i,i,i
C=CCN1C=CC(=CC=C(C#N)C#N)C=C1,7*,-3.1,-11,i,i,i
Cc1cc[n+](CC(=O)Nc2cc(C(F)(F)F)ccc2Cl)cc1,i,-0.31,4.9*,i,i,i
COc1ccc(CC(=O)N[C@@H]2c3cc(OC)c(OC)cc3C[C@H]2O)cc1,·,·,·,·,i,·
CCN(Cc1ccccc1)S(=O)(=O)c1ccc(C(=O)N(CCCN(C)C)c2nc3cc4c(cc3s2)OCCO4)cc1,7*,0.24,-29,i,i,i
CC1CCC(C(C)C)C(OCC(O)CNC(C)c2ccccc2)C1 (stereo unspecified),i,-2,-17,i,i,i
O=C1C2C(c3cccc(/C=C/c4ccccc4)c3)CC=CC2C(c2ccc3ccccc3c2)N1Cc1ccccc1 (stereo unspecified),i,2,-8,i,i,i
O=c1[nH]c(=S)[nH]c2sc3c(c12)CCCCCC3,i,-1.1,-3,i,i,10*
CCN(c1ccccc1)S(=O)(=O)c1cccc(C(=O)OCC(=O)Nc2ccc(NC(C)=O)cc2)c1,·,·,·,·,i,·
O=C(C1CC1)N1CCc2cc(S(=O)(=O)NCc3ccccc3)ccc21,i,-0.22,-3,i,i,i
O=C(c1ccco1)N1CCN=C1SCc1ccc(F)cc1,i,-2.4,-8,i,i,39*
Cc1oc(-c2ccccc2)nc1C(=O)Nc1nccs1,i,-2.8,-13,i,i,i
SMILES,KCNQ1 inh,Kir21 block,hERG rescue,KCNK9 inh,KCNK3 block,KCNQ1 pot
COc1ccc(CNC(=O)CN2CCC(NC(=O)c3cccc(OC)c3)CC2)cc1,·,·,·,·,i,·
Cc1ccc(N2NC(=O)/C(=C\c3cc4c(cc3[N+](=O)[O-])OCO4)C2=O)cc1C,i,-6.5*,-7,i,i,i
CN(C(=O)CSc1nnc(-c2ccc(F)cc2)n1C)C1CCS(=O)(=O)C1 (stereo unspecified),·,·,·,·,i,·
COC(=O)/C=C1\OC(c2ccccc2)=CC1=O,8*,-10*,-34,i,·,i
Cc1ccc(C(=O)CC(=O)COc2ccc(Cl)cc2C)cc1,i,-0.34,-3,i,i,7*
O=C1C=CC(=O)c2c(O)c(N3CCN(CCO)CC3)c(Cl)c(O)c21,·,·,·,·,-11*,·
Cc1cc(C)c(S(=O)(=O)NCC(c2ccco2)N2CCc3ccccc3C2)c(C)c1 (stereo unspecified),i,0.04,-3,-6.8*,i,i
COC(=O)C1=C(C(=O)OC)[C@@H]2N(Cc3ccccc3)c3ccccc3[C@@]23C[C@@H](C(=O)OC)N(C(=O)C2CCC2)C3=N1,i,-1.7,-5,-7.7*,·,i
O=C(Nc1cccc(-c2nc3ccccc3[nH]2)c1)c1ccco1,i,0.69,-37,-6.9*,i,i
O=C(NCC1CCCN1S(=O)(=O)c1cccs1)c1cccc(Cl)c1 (stereo unspecified),i,-0.45,-18,i,i,i
CCc1ccc(C2=CC(c3cc(Br)ccc3F)n3ncnc3N2)cc1 (stereo unspecified),·,·,·,·,-8.9*,·
Cc1cccc(C(=O)Nc2ccc(C(=O)N3CCCCC3C)cc2)c1 (stereo unspecified),i,0.54,-9,-7.6*,i,i
CC/C(C)=N/NC(=O)c1[nH]c2ccc(C)cc2c1-c1ccccc1,i,-0.87,5.5*,i,i,i
CN(C)CCCN(C(=O)c1cc2cc([N+](=O)[O-])ccc2s1)c1nc2cc3c(cc2s1)OCCO3,6*,1.9,-16,i,i,i
N=C(N)SCc1cn(-c2ccccc2)nc1-c1ccc(Br)cc1,11*,-7*,-27,i,-14*,i
CCOC(=O)/C(C#N)=C\C=C1C=CN(C)C=C1,8*,-6.8,-15,i,i,i
C[C@@H]1COC(=O)[C@@H](CC(=O)OC(C)(C)C)C/C=C\C[C@H](CC(=O)N(CCO)Cc2ccccc2)C(=O)N1,·,·,·,·,i,·
O=C(Nc1cccc([N+](=O)[O-])c1)Nc1cccs1,8*,1.2,-32,i,i,i
COc1ccc(N2CCN(S(=O)(=O)c3ccc(OC)cc3)CC2)cc1,i,-0.92,-6,i,i,i
O=C(C[n+]1ccccc1)N/N=C/c1ccc(Cl)c(Cl)c1,i,0,5.2*,i,i,i
COc1ccc(CNC(=O)c2cc3ccccc3oc2=O)cc1,i,0.15,-2,i,i,i
CCN(CC)CCCCN1c2ccccc2Sc2ccccc21,i,-5.8*,-14,i,i,i
Cc1cc(C)n(-c2ccc(C(=O)NCc3ccc(F)cc3)cc2)n1,i,-9.9*,-12,i,i,i
Cc1cccc(NC(=O)C(C)OC(=O)c2ccccc2NS(=O)(=O)c2cc(C)c(C)c([N+](=O)[O-])c2)c1 (stereo unspecified),9*,-0.79,-13,i,i,i
Cc1ccc(Cl)cc1NC(=S)NCCCSC1CCCCC1,8*,-0.82,-14,i,i,i
O=S(=O)(c1ccc(Cl)cc1)c1snnc1-c1ccccc1,i,-10*,-11,i,i,i
Cc1[nH]c2ccccc2c1SCC(=O)N1CCCc2ccccc21,6*,-7.8*,-24,i,i,i
CC(C)n1cnc2c(NCc3ccccc3)cc(Cc3ccc(F)cc3)cc21,·,·,·,·,i,·

# Compound activity as filed in PubChem BioAssay.
